Results on 7 compounds are retold here after article PMC3082000 (Bioorganic & medicinal chemistry letters, 2010).

A short description of data set [1]: solubility. The data set is classed as physicochemical.
Data set [2] deals with T1, M1 (Rattus norvegicus, UniProt P08482).
T1 sequence (P08482 1-460): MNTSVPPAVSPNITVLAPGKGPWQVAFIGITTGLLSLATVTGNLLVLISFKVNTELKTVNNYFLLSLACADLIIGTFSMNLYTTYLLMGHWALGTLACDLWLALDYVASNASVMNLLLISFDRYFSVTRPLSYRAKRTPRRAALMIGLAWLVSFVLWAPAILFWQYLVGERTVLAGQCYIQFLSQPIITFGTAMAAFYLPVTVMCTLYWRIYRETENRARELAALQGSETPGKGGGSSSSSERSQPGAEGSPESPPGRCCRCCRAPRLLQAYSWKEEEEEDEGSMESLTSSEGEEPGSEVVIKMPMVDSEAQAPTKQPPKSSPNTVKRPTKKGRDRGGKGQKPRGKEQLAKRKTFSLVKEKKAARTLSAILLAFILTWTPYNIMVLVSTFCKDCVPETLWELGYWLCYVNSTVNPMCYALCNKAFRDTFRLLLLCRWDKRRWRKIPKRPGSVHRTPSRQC
In words: real-time cell-based calcium-mobilization assay, M1 PAM.

For data set [3], the system named is M2-M5. Description: counter-screening against M2-M5. The data set is classed as cell-based. As to conditions: read-out: M2-M5 EC50; selectivity counter-screen. (In general: A counterscreen serves to expose hits that act by an unwanted route or on another target.)
Data set [4] concerns M1-M5. In words: Lead Profile screen at Ricerca, orthosteric binding.
Data set [5] concerns biogenic amines (D2, H-HT2B, etc…). In words: Lead Profile screen at Ricerca, radioligand binding.
The test system of data set [6] is TREx293-hM1 cells. In words: APP processing: M1-stimulated APPsα release, Western blot. The data set is classed as cell-based, human. As to conditions: for APPsα release, in combination with low dose CCh: 2 μM with 100 nM CCh. The method in brief:
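Stable human M1-overexpressing TREx293 cells, plated 2 days before use, were pretreated 15 min with 2 μM test compound or DMSO. Carbachol (100 nM or 10 μM) was then added, and medium was conditioned 1 h at 37°C. Endogenous APPsα in conditioned medium was detected by Western blot.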

For data set [7] the following is noted: cited from earlier work.
Data set [8] has as its target T1, M1. As to conditions: cited from earlier work.

Consider `Cc1cc(NC(=O)CS(=O)(=O)c2cn(Cc3cccc(Br)c3)c3ccccc23)no1` [13g], for which the solubility entry in data set [1] is listed as “poor”.

Turning to `CCC(C)n1cc(-c2cccc(Cn3cc(S(=O)(=O)CC(=O)Nc4cc(C)on4)c4ccccc43)c2)cn1` (stereo not drawn) [14c], the “M1 EC50” value in data set [2] (average of at least three independent determinations) was “inactive”.

What is called EC50 is the concentration that produces a half-maximal response. As for `Cc1cc(NC(=O)CS(=O)(=O)c2cn(Cc3cccc(-c4cn[nH]c4)c3)c3cc(F)cc(F)c23)no1` [15e], the concentration giving a half-maximal response (EC50) in data set [3] was greater than 30 µM.

For the compound `Cc1cc(NC(=O)CS(=O)(=O)c2cn(Cc3cc(Br)ccc3F)c3ccccc23)no1` [15j, 2-((1-(5-bromo-2-fluorobenzyl)-1H-indol-3-yl)sulfonyl)-N-(5-methylisoxazol-3-yl)acetamide], the “orthosteric binding at M1-M5” value in data set [4] was “no orthosteric binding”. Further, in data set [2] (relative to the non-fluorinated bromine analog), the improvement in potency was roughly 3 fold. In addition, in data set [5], the “selectivity versus the biogenic amines” value is reported as “selective”. The “APPsα release, in combination with low dose CCh” value in data set [6] (TREx293-hM1 cells, listed as ML169) is “potentiates the CCh-mediated non-amyloidogenic APPsα release to the same degree as 10 μM CCh”; in data set [6] (TREx293-hM1 cells, listed as VU04505652) it was “potentiates the CCh-mediated non-amyloidogenic APPsα release”. For the same compound, the “APPsα release, compound alone” value in data set [6] (2 μM, TREx293-hM1 cells) is recorded as “no effect”. Moreover, in data set [3], the 50% effective concentration (EC50) is greater than 30 µM.

Turning to `C[N+](C)(C)CCOC(N)=O` [carbachol, reference compound], the “soluble APP (APPsα)” value in data set [6] (100 nM) is “modest increase”; in data set [6] (10 μM), “significant increase”.

Regarding `Cn1cc(-c2ccc(CN3C(=O)C(=O)c4ccccc43)c(F)c2)cn1` [compound 3], in data set [7], the brainAUC/plasmaAUC is listed as roughly 0.1. The “efficacy (% ACh Max)” value in data set [8] is 60 % ACh Max.

Consider `Cc1cc(NC(=O)CS(=O)(=O)c2cn(Cc3ccccc3Cl)c3ccccc23)no1` [compound 7], for which the EC50 in data set [3] was greater than 30 µM.
